Results from ChEMBL document CHEMBL1125485, “Inhibitors of blood platelet cAMP phosphodiesterase. 2. Structure-activity relationships associated with 1,3-dihydro-2H-imidazo[4,5-b]quinolin-2-ones substituted with functionalized side chains” (J Med Chem, 1992).

What was measured:
Phosphodiesterase 3 = Phosphodiesterase 3 (Homo sapiens, UniProt Q14432+Q13370); experiment: Inhibition of human platelet PDE by inhibiting cyclic Adenosine monophosphate (cAMP) hydrolysis
Oryctolagus cuniculus = species on record: Oryctolagus cuniculus; experiment: Inhibition of platelet aggregation using collagen as activating agent in rabbit platelet rich plasma (PRP); format: functional
How it was run: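 Rabbit platelet-rich plasma, aggregation triggered by ADP or collagen after 3 min preincubation of PRP with drug. Single or duplicate determinations, reference agent included.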

[1] = target: cGMP-dependent 3',5'-cyclic phosphodiesterase (Homo sapiens, UniProt O00408); experiment: Inhibition of human platelet PDE by inhibiting cyclic Guanosine monophosphate (cGMP) hydrolysis
Chain of cGMP-dependent 3',5'-cyclic phosphodiesterase (O00408 whole entry): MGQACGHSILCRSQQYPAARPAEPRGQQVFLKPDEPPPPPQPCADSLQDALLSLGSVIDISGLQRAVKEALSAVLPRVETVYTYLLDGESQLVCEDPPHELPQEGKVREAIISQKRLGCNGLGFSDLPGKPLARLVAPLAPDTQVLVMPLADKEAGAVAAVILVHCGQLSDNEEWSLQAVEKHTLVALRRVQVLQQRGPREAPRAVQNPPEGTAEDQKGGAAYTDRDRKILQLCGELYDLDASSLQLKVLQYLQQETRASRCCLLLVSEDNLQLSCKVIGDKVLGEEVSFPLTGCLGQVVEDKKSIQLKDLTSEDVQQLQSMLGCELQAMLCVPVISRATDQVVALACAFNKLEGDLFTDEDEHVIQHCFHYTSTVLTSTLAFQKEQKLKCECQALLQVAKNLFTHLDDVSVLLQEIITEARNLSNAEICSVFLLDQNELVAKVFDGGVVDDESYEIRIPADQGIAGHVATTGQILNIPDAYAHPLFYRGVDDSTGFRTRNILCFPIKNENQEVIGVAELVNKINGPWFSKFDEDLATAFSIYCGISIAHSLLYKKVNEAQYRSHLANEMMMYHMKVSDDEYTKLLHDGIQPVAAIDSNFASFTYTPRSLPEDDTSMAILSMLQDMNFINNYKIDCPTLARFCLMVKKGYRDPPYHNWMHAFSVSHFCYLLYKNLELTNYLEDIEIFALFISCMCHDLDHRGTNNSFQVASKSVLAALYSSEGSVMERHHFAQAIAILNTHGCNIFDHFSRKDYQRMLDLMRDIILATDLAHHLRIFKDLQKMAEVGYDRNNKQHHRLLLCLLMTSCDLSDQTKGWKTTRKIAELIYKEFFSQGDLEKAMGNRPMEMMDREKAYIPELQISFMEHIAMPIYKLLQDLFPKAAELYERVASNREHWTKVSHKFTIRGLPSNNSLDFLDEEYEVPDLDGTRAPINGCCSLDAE

Rattus norvegicus [2] = species on record: Rattus norvegicus; experiment: Oral efficacy in rats using the ex vivo aggregatory protocol; format: functional
How it was run: (§1)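 Rats given compound orally, then ADP-induced platelet aggregation measured ex vivo.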

Rattus norvegicus [3] = experiment: Percent inhibition of oral efficacy in rats using the ex vivo aggregatory protocol at 10 mg/kg; format: functional; how it was run: as §1

Row | Compound | IC50 (Phosphodiesterase 3) [µM] | EC50 (Oryctolagus cuniculus) [µM] | IC50 [1] [µM] | ED50 (Rattus norvegicus [2]) [mg/kg] | inhibition in vivo at 10 mg/kg (Rattus norvegicus [3]) [%]
1 | Cn1c(=O)n(C)c2nc3ccc(OCCCC(=O)O)cc3cc21 | 4 | 1.25 |  |  | 
2 | CNC(=O)CCCOc1ccc2[nH]c3nc(O)nc-3cc2c1 | 0.007 | 0.83 |  | < 10 | 57
3 | CCOC(=O)COc1ccc2[nH]c3nc(O)nc-3cc2c1 |  | 7.6 |  |  | 
4 | Cn1c(O)nc2nc3ccc(OCCCC(=O)N4CCCCC4)cc3cc21 |  | 2.44 | 60 |  | 
5 | O=C(O)CCCOc1ccc2c(c1)CN1CC(=O)NC1=N2 | 0.04 | 3.46 |  |  | 
6 | CN(C(=O)CCCCOc1ccc2nc3nc(O)n(C)c3cc2c1)C1CCCCC1 | 0.5 |  | 60 | 10 | 
7 | CC(=O)OCCCCOc1ccc2[nH]c3nc(O)nc-3cc2c1 | 0.04 | 0.32 |  |  | 
8 | COC(=O)CCCCc1ccc2[nH]c3nc(O)nc-3cc2c1 | 0.9 | 0.27 |  | > 10 | 29
9 | O=C(CCCCc1ccc2[nH]c3nc(O)nc-3cc2c1)NC12C[C@H]3C[C@@H](C1)C[C@@H](C2)C3 | 0.006 | 0.3 |  |  | 
10 | O=C(O)CCCCOc1ccc2nc3[nH]c(=O)[nH]c3cc2c1 |  | > 106 | 30 |  | 
11 | CN(C(=O)CCCOc1ccc2nc3c(cc2c1)n(C)c(=O)n3C)C1CCCCC1 | 5 | 13.4 |  |  | 
12 | O=C(CCCCc1ccc2[nH]c3nc(O)nc-3cc2c1)NC1CCCCC1 | 0.3 | 0.19 |  |  | 
13 | CCOCCOc1ccc2[nH]c3nc(O)nc-3cc2c1 | 0.05 | 1.29 |  |  | 
14 | O=C(O)CN(C(=O)CCCOc1ccc2[nH]c3nc(O)nc-3cc2c1)C1CCCCC1 | 0.0003 | 0.46 |  |  | 
15 | COC(=O)CCCCOc1ccc2[nH]c3nc(O)nc-3cc2c1 |  |  | > 100 |  | 
16 | OCCCCCc1ccc2[nH]c3nc(O)nc-3cc2c1 | 0.1 | 0.22 |  | > 10 | 26

Row | Compound | IC50 (Phosphodiesterase 3) [µM] | EC50 (Oryctolagus cuniculus) [µM] | IC50 [1] [µM] | ED50 (Rattus norvegicus [2]) [mg/kg] | inhibition in vivo at 10 mg/kg (Rattus norvegicus [3]) [%]
17 | COC(=O)CCCOc1ccc2nc3c(cc2c1)n(C)c(=O)n3C | 40 | 54.7 |  |  | 
18 | O=C(O)CCCCCOc1ccc2[nH]c3nc(O)nc-3cc2c1 | 0.004 | 0.95 | 7 |  | 
19 | COC(=O)CCCCOc1ccc2nc3nc(O)n(C)c3cc2c1 | 5 |  | 100 |  | 
20 | CCOC(=O)CCCOc1ccc2c(c1)CN1CC(=O)NC1=N2 | 0.07 |  |  |  | 
21 | Cn1c(O)nc2nc3ccc(OCCCCC(=O)O)cc3cc21 | 0.08 | > 100 | 10 |  | 
22 | Cn1c(O)nc2nc3ccc(OCCCC(=O)O)cc3cc21 | 0.6 | > 106 | 10 | > 10 | 
23 | NC(=O)CCCOc1ccc2[nH]c3nc(O)nc-3cc2c1 | 0.008 | 2.52 | > 100 |  | 
24 | Oc1nc2cc3cc(OCCCCc4nnn[nH]4)ccc3[nH]c-2n1 | 0.01 | 1.01 |  |  | 
25 | O=C(CCCOc1ccc2[nH]c3nc(O)nc-3cc2c1)N1CCCCC1 | 0.02 |  | > 100 | < 10 | 57
26 | Oc1nc2cc3cc(OCCCc4nnn[nH]4)ccc3[nH]c-2n1 | 0.003 | 1.58 |  |  | 
27 | OCCCc1ccc2[nH]c3nc(O)nc-3cc2c1 | 0.06 | 0.41 |  |  | 
28 | Cn1c(O)nc2nc3ccc(OCCCS(=O)(=O)c4ccccc4)cc3cc21 | 0.3 | 15.1 |  |  | 
29 | CN(C(=O)CCCCOc1ccc2nc3nc(O)n(C)c3cc2c1)C1CCCCCC1 | 0.6 |  | 10 | > 10 | 43
30 | O=C(O)CCCCc1ccc2[nH]c3nc(O)nc-3cc2c1 | 0.02 | 21 | 10 |  | 
31 | O=C(O)COc1ccc2[nH]c3nc(O)nc-3cc2c1 | 0.07 | 0.76 | 50 | < 10 | 61
32 | COC(=O)CCCOc1ccc2nc3[nH]c(=O)n(C)c3cc2c1 |  |  | 100 |  | 

More lines, main results first:

Row | IC50 (Phosphodiesterase 3) [µM] | EC50 (Oryctolagus cuniculus) [µM] | IC50 [1] [µM] | Compound | ED50 (Rattus norvegicus [2]) [mg/kg] | inhibition in vivo at 10 mg/kg (Rattus norvegicus [3]) [%]
33 | 0.002 | 0.009 | 3 | CCOC(=O)CN(C(=O)CCCOc1ccc2[nH]c3nc(O)nc-3cc2c1)C1CCCCC1 |  | 
34 | 0.009 | 0.15 | 50 | OCCCOc1ccc2[nH]c3nc(O)nc-3cc2c1 |  | 
35 | 0.02 | 0.18 |  | O=C(O)C1CCN(C(=O)CCCOc2ccc3[nH]c4nc(O)nc-4cc3c2)CC1 |  | 
36 | 0.1 | 0.07 |  | CC(O)CCCOc1ccc2[nH]c3nc(O)nc-3cc2c1 (centres undefined) |  | 
37 | 0.3 | 0.021 |  | CC(C)OC(=O)CCCOc1ccc2[nH]c3nc(O)nc-3cc2c1 | > 10 | 24
38 | 0.002 | 0.05 | > 100 | O=c1[nH]c2cc3cc(OCCCS(=O)(=O)c4ccccc4)ccc3nc2[nH]1 |  | 
39 | 2 | 0.17 |  | COC(=O)CCCOc1ccc2nc3c(cc2c1)nc(O)n3C |  | 
40 | 0.003 | 0.08 |  | CN(C(=O)CCCOc1ccc2c(c1)CN1CC(=O)NC1=N2)C1CCCCC1 [LIXAZINONE] |  | 
41 | 0.1 | 0.13 |  | N#CCCCCOc1ccc2[nH]c3nc(O)nc-3cc2c1 |  | 
42 | 1 | 0.1 |  | Cn1c(O)nc2cc3cc(OCCCC(=O)O)ccc3nc21 | < 10 | 59
43 | 0.03 | 0.07 |  | CC(=O)OCCOc1ccc2[nH]c3nc(O)nc-3cc2c1 |  | 
44 | 0.003 | 0.006 | 7 | CN(C(=O)CCCCCOc1ccc2nc3[nH]c(=O)[nH]c3cc2c1)C1CCCCC1 |  | 
45 | 0.1 | 0.01 | 7 | CN(C(=O)CCCOc1ccc2nc3nc(O)n(C)c3cc2c1)C1CCCCCC1 | 10 | 
46 | 0.0005 | 0.002 | 5.5 | COC(=O)CN(C(=O)CCCOc1ccc2[nH]c3nc(O)nc-3cc2c1)C1CCCCC1 | 3 | 
47 | 0.06 | 0.17 |  | O=C(CCCCc1ccc2[nH]c3nc(O)nc-3cc2c1)N1CCCCC1 |  | 
48 | 0.08 | 0.07 |  | CC(=O)CCCOc1ccc2[nH]c3nc(O)nc-3cc2c1 |  | 
49 | 0.006 | 0.033 |  | N#CCCCOc1ccc2[nH]c3nc(O)nc-3cc2c1 |  | 
50 | 0.0004 | 0.002 | 5 | CN(C(=O)CCCCOc1ccc2nc3[nH]c(=O)[nH]c3cc2c1)C1CCCCCC1 |  | 
51 | 0.02 | 0.004 | > 100 | OCCOc1ccc2[nH]c3nc(O)nc-3cc2c1 | < 10 | 

Row | IC50 (Phosphodiesterase 3) [µM] | EC50 (Oryctolagus cuniculus) [µM] | IC50 [1] [µM] | Compound | ED50 (Rattus norvegicus [2]) [mg/kg] | inhibition in vivo at 10 mg/kg (Rattus norvegicus [3]) [%]
52 | 0.2 | 0.04 | 8 | CN(C(=O)CCCOc1ccc2nc3nc(O)n(C)c3cc2c1)C1CCCCC1 |  | 
53 |  | 0.02 | 40 | O=C(CCCOc1ccc2nc3[nH]c(=O)[nH]c3cc2c1)N1CCOCC1 |  | 
54 | 0.001 | 0.05 | 100 | O=C(CCCOc1ccc2[nH]c3nc(O)nc-3cc2c1)NC12C[C@H]3C[C@@H](C1)C[C@@H](C2)C3 | 4 | 
55 | 0.1 | 0.13 |  | CN(C(=O)CCCOc1ccc2nc3c(cc2c1)nc(O)n3C)C1CCCCC1 | < 10 | 68
56 | 0.005 | 0.09 | 100 | CCOC(=O)C1CCN(C(=O)CCCOc2ccc3[nH]c4nc(O)nc-4cc3c2)CC1 | 9.6 | 
57 | 0.1 | 0.03 |  | CC(=O)OCCCOc1ccc2[nH]c3nc(O)nc-3cc2c1 |  | 
58 | 0.02 | 0.02 |  | CCOC(=O)CCCOc1ccc2[nH]c3nc(O)nc-3cc2c1 |  | 
59 | 0.002 | 0.0002 | 5 | CN(C(=O)CCCCOc1ccc2[nH]c3nc(O)nc-3cc2c1)C1CCCCC1 |  | 
60 | 0.04 | 0.026 |  | CN(C(=O)CCCCc1ccc2[nH]c3nc(O)nc-3cc2c1)C1CCCCC1 |  | 
61 | 0.6 | 0.14 |  | CCOC(=O)CCc1ccc2[nH]c3nc(O)nc-3cc2c1 |  | 
62 | 0.02 | 0.004 |  | O=C(CCCOc1ccc2[nH]c3nc(O)nc-3cc2c1)NC1CCCC1 |  | 
63 |  | 0.005 |  | CN(C(=O)CCCOc1ccc2[nH]c3nc(O)nc-3cc2c1)C1CCCCCC1 |  | 
64 | 0.02 | 0.064 |  | OCC(O)COc1ccc2[nH]c3nc(O)nc-3cc2c1 (centres undefined) |  | 
65 | 0.006 | 0.033 | 20 | OCCCCOc1ccc2[nH]c3nc(O)nc-3cc2c1 | > 10 | 47
66 | 0.01 | 0.008 |  | O=C(CCCOc1ccc2[nH]c3nc(O)nc-3cc2c1)NC1CCCCCC1 | 5.4 | 
67 |  | 0.007 | > 100 | O=C(CCCOc1ccc2nc3[nH]c(=O)[nH]c3cc2c1)NC1CCCCC1 |  | 31
68 | 0.06 | 0.027 | > 100 | COC(=O)CCCCCOc1ccc2nc3[nH]c(=O)[nH]c3cc2c1 |  | 
69 | 0.004 | 0.045 | > 100 | Oc1nc2cc3cc(OCCCCc4nnnn4C4CCCCC4)ccc3[nH]c-2n1 |  | 44
